Data set [1] in a line: Tmax in CrljOri:CD1 mouse at 2 mg/kg, iv measured for 24 hrs by LC-MS/MS analysis. It is filed as ADME, organism-based. The note with it: in vivo. The essentials:
(§1)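 Male CrljOri:CD1 mice, 7 weeks old (about 31.4 g), given single i.v. 2 mg/5 mL/kg or oral 10 mg/10 mL/kg dose in 5% DMSO/40% PEG 400/55% DW, cross-over design (n = 3). Retro-orbital blood taken 5 min (i.v. only) to 24 h into heparinized tubes. Plasma separated at 4 °C, stored at -15 °C, analysed by LC-MS/MS.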

A short description of data set [2]: Half life in CrljOri:CD1 mouse at 10 mg/kg, po measured for 24 hrs by LC-MS/MS analysis. The class given is ADME, organism-based. The settings on record: in vivo. In short, it runs like this:
as §1

Data set [3] is described as follows: AUC (0 to t) in CrljOri:CD1 mouse at 10 mg/kg, po measured for 24 hrs by LC-MS/MS analysis. The class given is ADME, organism-based. On the set-up: time 24 hrs, dose 10 mg/kg, route po. The settings on record: in vivo. In short, it runs like this: as §1
A short description of data set [4]: Clearance in CrljOri:CD1 mouse at 2 mg/kg, iv measured for 24 hrs by LC-MS/MS analysis. It is filed as ADME, organism-based. The settings on record: in vivo. The essentials: as §1
The nature of data set [5]: Tmax in CrljOri:CD1 mouse at 10 mg/kg, po measured for 24 hrs by LC-MS/MS analysis. It is filed as ADME, organism-based. The note with it: in vivo. In short, it runs like this: as §1
Data set [6] can be described thus: Synergistic antitumor activity against mouse 4T1-Luc cells implanted in BALB/c mouse assessed as tumor growth inhibition at 10 mg/kg, ip administered thrice a week for 21 days in presence of anti-mouse PD-L1 relative to control. The class given is functional. The settings on record: 504 h, read-out: TGI, time 21 day. In short, it runs like this:
(§2)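 Mice received 4T1-Luc cells subcutaneously in flank (1 × 10^6 cells, 50:50 PBS/Matrigel), tumors grown 7 days to about 50 mm³, then randomized (n = 5). Vehicle (DMSO/cremophor/normal saline 5:5:90), 10 mg/kg test drug, anti-mouse PD-L1 10 mg/kg, or both given i.p. thrice weekly for 21 days. Tumor volume by caliper (3.14 × L × W × H/6), tumors excised and weighed; toxicity judged by body weight loss.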

Data set [7] can be described thus: Oral bioavailability in CrljOri:CD1 mouse at 10 mg/kg measured for 24 hrs by LC-MS/MS analysis. The class given is ADME, organism-based. The settings on record: in vivo. In short, it runs like this:
as §1

Data set [8] in a line: Cmax in CrljOri:CD1 mouse at 10 mg/kg, po measured for 24 hrs by LC-MS/MS analysis. The class given is ADME, organism-based. The arrangement: time 24 hrs, dose 10 mg/kg, route po. The note with it: in vivo. The essentials:
as §1

Data set [9] can be described thus: Toxicity in BALB/c mouse implanted with mouse 4T1-Luc cells assessed as adverse effects at 10 mg/kg, ip administered thrice a week for 21 days in presence of anti-mouse PD-L1. The settings on record: in vivo, 504 h, time 21 day. The class given is organism-based. In short, it runs like this: as §2
A short description of data set [10]: Volume of distribution at steady state in CrljOri:CD1 mouse at 2 mg/kg, iv measured for 24 hrs by LC-MS/MS analysis. The class given is ADME, organism-based. The note with it: in vivo. The essentials: as §1
Data set [11] in a line: Toxicity in BALB/c mouse implanted with mouse 4T1-Luc cells assessed as adverse effects at 10 mg/kg, ip administered thrice a week for 21 days. The class given is organism-based. The note with it: in vivo, 504 h, time 21 day. The essentials:
as §2

The nature of data set [12]: Toxicity in BALB/c mouse implanted with mouse 4T1-Luc cells assessed as body weight loss at 10 mg/kg, ip administered thrice a week for 21 days. It is filed as organism-based. The settings on record: in vivo, 504 h, time 21 day. The essentials: as §2
A short description of data set [13]: AUC (0 to t) in CrljOri:CD1 mouse at 2 mg/kg, iv measured for 24 hrs by LC-MS/MS analysis. The class given is ADME, organism-based. The arrangement: dose 2 mg/kg, time 24 hrs, route iv. The settings on record: in vivo. The essentials: as §1
Data set [14] can be described thus: Antitumor activity against mouse 4T1-Luc cells implanted in BALB/c mouse assessed as tumor growth inhibition at 10 mg/kg, ip administered thrice a week for 21 days relative to control. It is filed as functional. The settings on record: 504 h, time 21 day, read-out: TGI. In short, it runs like this: as §2
A short description of data set [15]: Cmax in CrljOri:CD1 mouse at 2 mg/kg, iv measured for 24 hrs by LC-MS/MS analysis. The class given is ADME, organism-based. On the set-up: time 24 hrs, dose 2 mg/kg, route iv. The settings on record: in vivo. In short, it runs like this: as §1
In the next data set the test system is 4T1-Luc. As to the kind of experiment: Synergistic antitumor activity against mouse 4T1-Luc cells implanted in BALB/c mouse assessed as reduction in tumor growth at 10 mg/kg, ip administered thrice a week for 21 days in presence of anti-mouse PD-L1 by IVIS imaging analysis. The settings on record: time 21.0 day. The class given is functional, organism-based. In short, it runs like this: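 On final day of the 4T1-Luc i.p. dosing study (n = 5 per group, thrice weekly for 21 days), anesthetized mice were imaged by IVIS 15 min after D-luciferin (150 mg/kg in PBS). Average tumor signal intensity was quantified.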

Data set [16] in a line: Toxicity in BALB/c mouse implanted with mouse 4T1-Luc cells assessed as body weight loss at 10 mg/kg, ip administered thrice a week for 21 days in presence of anti-mouse PD-L1. The class given is organism-based. The settings on record: in vivo, 504 h, time 21 day. In short, it runs like this: as §2
The target of data set [17] is Voltage-gated inwardly rectifying potassium channel KCNH2 (Homo sapiens, UniProt Q12809). As to the kind of experiment: Inhibition of hERG expressed in CHO cells at 1 to 10 uM incubated for 300 secs by patch-clamp method. The class given is toxicity, cell-based. The settings on record: 5 min, dose 1-10 µM, time 300 sec. (hERG is a cardiac potassium channel; its block is linked to QT prolongation.)

Data set [18] can be described thus: Half life in CrljOri:CD1 mouse at 2 mg/kg, iv measured for 24 hrs by LC-MS/MS analysis. It is filed as ADME, organism-based. The note with it: in vivo. The essentials: as §1

Structures are written as SMILES. The source made the active and inactive calls. The rule behind the calls is not given here.

As a reminder, the Tmax is the time from dosing to the highest level. The clearance is the rate of elimination divided by the concentration. By Cmax is commonly meant the highest concentration seen after dosing. As usually defined, the Vdss is the apparent volume that relates the amount in the body to the concentration in plasma or blood. Low values mean little distribution into tissue, high ones wide distribution into tissue.

Sequence of Voltage-gated inwardly rectifying potassium channel KCNH2 (Q12809 whole entry): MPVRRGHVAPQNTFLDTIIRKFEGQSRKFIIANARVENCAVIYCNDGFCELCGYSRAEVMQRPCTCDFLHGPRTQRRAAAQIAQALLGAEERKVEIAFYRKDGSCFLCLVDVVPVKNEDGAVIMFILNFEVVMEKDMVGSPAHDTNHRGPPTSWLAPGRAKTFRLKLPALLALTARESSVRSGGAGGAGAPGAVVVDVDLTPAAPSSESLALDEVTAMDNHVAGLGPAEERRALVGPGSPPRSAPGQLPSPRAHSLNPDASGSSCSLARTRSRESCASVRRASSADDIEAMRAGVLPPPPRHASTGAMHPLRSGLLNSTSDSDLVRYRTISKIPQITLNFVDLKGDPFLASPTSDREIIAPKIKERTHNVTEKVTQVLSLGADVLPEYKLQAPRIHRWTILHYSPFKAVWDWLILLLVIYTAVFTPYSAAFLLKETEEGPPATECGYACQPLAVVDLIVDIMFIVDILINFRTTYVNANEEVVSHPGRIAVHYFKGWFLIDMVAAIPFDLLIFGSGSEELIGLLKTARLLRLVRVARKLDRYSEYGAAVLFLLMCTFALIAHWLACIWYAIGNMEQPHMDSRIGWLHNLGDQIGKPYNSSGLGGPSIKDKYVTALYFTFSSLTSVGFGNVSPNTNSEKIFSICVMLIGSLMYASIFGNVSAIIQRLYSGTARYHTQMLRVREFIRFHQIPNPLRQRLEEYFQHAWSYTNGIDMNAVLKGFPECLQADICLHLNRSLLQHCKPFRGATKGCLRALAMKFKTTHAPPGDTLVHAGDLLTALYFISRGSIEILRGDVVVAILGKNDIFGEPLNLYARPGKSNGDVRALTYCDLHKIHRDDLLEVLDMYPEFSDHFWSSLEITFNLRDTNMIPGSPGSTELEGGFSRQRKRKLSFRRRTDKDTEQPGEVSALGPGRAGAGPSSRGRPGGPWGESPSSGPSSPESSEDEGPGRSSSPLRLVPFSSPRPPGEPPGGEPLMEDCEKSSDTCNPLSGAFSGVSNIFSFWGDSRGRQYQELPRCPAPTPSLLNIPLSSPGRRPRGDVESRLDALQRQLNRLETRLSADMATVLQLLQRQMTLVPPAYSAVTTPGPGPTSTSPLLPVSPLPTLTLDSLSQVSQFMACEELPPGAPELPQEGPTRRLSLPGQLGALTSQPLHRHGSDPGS

On to `CCCCC#Cc1nc(N)c2nc(-c3cccs3)n([C@@H]3OC[C@@H](O)[C@H]3O)c2n1`, for which the values for the Tmax in data set [1] and in data set [5] were 4.8 min and 15 min, respectively. Further, the t1/2 in [2] was found to be 119 min; in data set [18], 9.6 min. Besides, the figures for the AUCt in data set [3] and in data set [13] were 626.55 ng·h/mL and 550.95 ng·h/mL, respectively. In addition, the clearance in data set [4] is 60.5 mL/min/kg. Moreover, the inhibition in vivo at 10 mg/kg in [6] turned out to be 77%; in data set [14], 15%. The same compound registered a F in data set [7] of 22.81%. Moreover, the highest concentration (Cmax) in data set [8] came out at 1241.79 ng/mL; in [15], 1984.94 ng/mL. The Activity result in [9], in data set [11], in [12] and in [16] was “Non-Toxic” each time. In addition, in [10], the Vdss worked out at 0.69 L/kg. Further, the outcome in the data set on 4T1-Luc was Active. For the same compound, in [17], the “inhibition (INH)” value was “Not Active”.

The record behind these values is ChEMBL document CHEMBL5365430, “Structure-Activity Relationship of Truncated 2,8-Disubstituted-Adenosine Derivatives as Dual A2A/A3 Adenosine Receptor Antagonists and Their Cancer Immunotherapeutic Activity” (J Med Chem, 2023).
